The values that follow come from ChEMBL document CHEMBL3259570, “4-([1,2,4]Triazolo[1,5-a]pyridin-6-yl)-5(3)-(6-methylpyridin-2-yl)imidazole and -pyrazole derivatives as potent and selective inhibitors of transforming growth factor-β type I receptor kinase” (Bioorg Med Chem, 2014).

A word on the IC50: it is the concentration at which inhibition is half-maximal.

One series has as its target T1, TGF-beta receptor type-1 (Homo sapiens, UniProt P36897).
T1 sequence (P36897 whole entry): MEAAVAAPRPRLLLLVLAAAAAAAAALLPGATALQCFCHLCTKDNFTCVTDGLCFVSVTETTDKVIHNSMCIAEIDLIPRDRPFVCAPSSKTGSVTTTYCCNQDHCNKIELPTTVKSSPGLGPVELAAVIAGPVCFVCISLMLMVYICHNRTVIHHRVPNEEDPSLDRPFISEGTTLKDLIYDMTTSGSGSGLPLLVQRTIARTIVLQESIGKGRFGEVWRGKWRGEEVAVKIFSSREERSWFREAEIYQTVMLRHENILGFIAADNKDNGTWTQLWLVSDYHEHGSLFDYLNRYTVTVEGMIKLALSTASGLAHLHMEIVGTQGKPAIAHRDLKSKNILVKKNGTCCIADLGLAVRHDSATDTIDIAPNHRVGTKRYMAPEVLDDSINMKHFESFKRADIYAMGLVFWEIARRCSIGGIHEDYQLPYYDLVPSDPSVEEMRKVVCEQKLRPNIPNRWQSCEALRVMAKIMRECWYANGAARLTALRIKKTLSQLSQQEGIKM
Briefly: Inhibition of GST-fused recombinant human ALK5 expressed in baculovirus-infected insect Sf9 cells using casein as substrate by radioisotope-based assay.

Series [1] has as its target Mitogen-activated protein kinase 14 (Homo sapiens, UniProt Q16539). As to the kind of experiment: Inhibition of recombinant human p38-alpha expressed in Escherichia coli using ATF2 as substrate by radioisotope-based assay.
For the next series, the species on record is Homo sapiens. Briefly: Selectivity index, ratio of IC50 for recombinant human p38-alpha to IC50 for GST-fused recombinant human ALK5. The procedure, abridged:
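Ratio of p38α IC50 to ALK5 IC50. ALK5 was a human recombinant GST-fusion protein expressed in Sf9 insect cells via baculovirus. p38α was […] human recombinant protein expressed in E. coli and purified on Ni-NTA agarose. Both were run in a radioisotopic ³³P protein kinase assay (³³PanQinase), with casein as the ALK5 substrate and ATF2 as the p38α substrate.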

Series [2] deals with Plasma. As to the kind of experiment: Retention time of the compound in rat plasma treated with [14C]-EW-7197, po by LC-MS analysis. In kind it is ADME, organism-based.
Series [3] can be described thus: Drug level in rat feces treated with [14C]-EW-7197, po by LC-MS analysis. As to conditions: in vivo. In kind it is ADME, organism-based.
Series [4] is described as follows: Drug level in rat urine treated with [14C]-EW-7197, po by LC-MS analysis. In kind it is ADME, organism-based. Particulars: in vivo.
Series [5] is described as follows: Drug level in rat bile treated with [14C]-EW-7197, po by LC-MS analysis. In kind it is ADME, organism-based. Particulars: in vivo.
Series [6] can be described thus: Drug metabolism in po dosed rat bile assessed as formation of 4-([1,2,4]triazolo[1,5-a]pyridin-6-yl)-5-(6-methylpyridin-2-yl)-1H-imidazole-2-carboxylic acid by LC-MS analysis. The format is ADME, organism-based. As to conditions: in vivo.
For series [7], the system named is Plasma. As to the kind of experiment: Retention time of the compound in po dosed rat plasma by LC-MS analysis. Particulars: in vivo. In kind it is ADME, organism-based.
Series [8] deals with Plasma. As to the kind of experiment: Drug metabolism in po dosed rat plasma assessed as formation of 4-([1,2,4]triazolo[1,5-a]pyridin-6-yl)-5-(6-methylpyridin-2-yl)-1H-imidazole-2-carbaldehyde by LC-MS analysis. Particulars: in vivo. The format is ADME, organism-based.
A short description of series [9]: Drug metabolism in po dosed rat urine assessed as formation of (4-([1,2,4]triazolo[1,5-a]pyridin-6-yl)-5-(6-methylpyridin-2-yl)-1H-imidazol-2-yl)methanol by LC-MS analysis. In kind it is ADME, organism-based. Particulars: in vivo.
A short description of series [10]: Drug metabolism in po dosed rat feces assessed as formation of 4-([1,2,4]triazolo[1,5-a]pyridin-6-yl)-5-(6-methylpyridin-2-yl)-1H-imidazole-2-carbaldehyde by LC-MS analysis. As to conditions: in vivo. In kind it is ADME, organism-based.
Series [11] can be described thus: Drug metabolism in po dosed rat feces assessed as formation of 4-([1,2,4]triazolo[1,5-a]pyridin-6-yl)-5-(6-methylpyridin-2-yl)-1H-imidazole-2-carboxylic acid by LC-MS analysis. The format is ADME, organism-based. Particulars: in vivo.
Series [12] can be described thus: Drug metabolism in po dosed rat urine assessed as formation of 4-([1,2,4]triazolo[1,5-a]pyridin-6-yl)-5-(6-methylpyridin-2-yl)-1H-imidazol-2-ol by LC-MS analysis. In kind it is ADME, organism-based. Particulars: in vivo.
Series [13] concerns Plasma. Briefly: Drug metabolism in po dosed rat plasma assessed as formation of 4-([1,2,4]triazolo[1,5-a]pyridin-6-yl)-5-(6-methylpyridin-2-yl)-1H-imidazole-2-carboxylic acid by LC-MS analysis. The format is ADME, organism-based. As to conditions: in vivo.
A short description of series [14]: Drug metabolism in po dosed rat feces assessed as formation of (4-([1,2,4]triazolo[1,5-a]pyridin-6-yl)-5-(6-methylpyridin-2-yl)-1H-imidazol-2-yl)methanol by LC-MS analysis. The format is ADME, organism-based. As to conditions: in vivo.
A short description of series [15]: Drug metabolism in po dosed rat urine assessed as formation of 4-([1,2,4]triazolo[1,5-a]pyridin-6-yl)-5-(6-methylpyridin-2-yl)-1H-imidazole-2-carboxylic acid by LC-MS analysis. In kind it is ADME, organism-based. As to conditions: in vivo.
The nature of series [16]: Drug metabolism in po dosed rat bile assessed as formation of 4-([1,2,4]triazolo[1,5-a]pyridin-6-yl)-5-(6-methylpyridin-2-yl)-1H-imidazole-2-carbaldehyde by LC-MS analysis. In kind it is ADME, organism-based. As to conditions: in vivo.
For series [17], the system named is Plasma. Briefly: Drug metabolism in po dosed rat plasma assessed as formation of (4-([1,2,4]triazolo[1,5-a]pyridin-6-yl)-5-(6-methylpyridin-2-yl)-1H-imidazol-2-yl)methanol by LC-MS analysis. In kind it is ADME, organism-based. As to conditions: in vivo.
A short description of series [18]: Retention time of the compound in rat bile treated with [14C]-EW-7197, po by LC-MS analysis. The format is ADME, organism-based.
For series [19], the system named is Plasma. Briefly: Drug level in rat plasma treated with [14C]-EW-7197, po by LC-MS analysis. In kind it is ADME, organism-based. As to conditions: in vivo.
The nature of series [20]: Retention time of the compound in rat urine treated with [14C]-EW-7197, po by LC-MS analysis. In kind it is ADME, organism-based.
Series [21] has as its target T2, TGF-beta receptor type-1 (Homo sapiens) (UniProt P36897).
T2 sequence (whole entry): T1 sequence (P36897 whole entry)
As to the kind of experiment: Potency index, ratio of SB-505124 IC50 to compound IC50 for GST-fused recombinant human ALK5 expressed in baculovirus-infected insect Sf9 cells.

Mitogen-activated protein kinase 14, sequence (Q16539 whole entry, the tested form may be a part): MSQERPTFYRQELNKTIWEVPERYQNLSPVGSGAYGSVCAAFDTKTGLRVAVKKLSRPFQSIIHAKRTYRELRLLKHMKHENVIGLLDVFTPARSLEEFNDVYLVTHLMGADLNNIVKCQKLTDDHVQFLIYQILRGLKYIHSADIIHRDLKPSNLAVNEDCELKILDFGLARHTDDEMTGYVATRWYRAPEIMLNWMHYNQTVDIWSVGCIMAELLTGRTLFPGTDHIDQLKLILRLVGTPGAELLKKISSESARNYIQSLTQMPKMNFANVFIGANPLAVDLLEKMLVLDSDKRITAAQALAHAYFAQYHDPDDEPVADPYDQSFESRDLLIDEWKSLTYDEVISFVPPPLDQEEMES

`Cc1cccc(-c2nn(CC(=S)Nc3ccccc3F)cc2-c2ccc3ncnn3c2)n1`: the values for the IC50 (at TGF-beta receptor type-1; in series [1]) were 0.029 µM and 5.21 µM, respectively. In the series filed under Homo sapiens, the Ratio IC50 was 180.

Turning to `Cc1cccc(-c2nn(CC(=O)Nc3cccc(C(N)=O)c3)cc2-c2ccc3ncnn3c2)n1`, the IC50 at TGF-beta receptor type-1 was 0.036 µM; in series [1], greater than 10 µM. Further, the Ratio IC50 in the series listed under Homo sapiens was greater than 278.

Consider `Cc1cccc(-c2[nH]c(CNC(=S)c3ccccc3)nc2-c2ccc3ncnn3c2)n1`, for which the IC50 is 0.048 µM on TGF-beta receptor type-1 and 3.77 µM in series [1]. Further, the Ratio IC50 in the series listed under Homo sapiens was 79.

Regarding `Cc1cccc(-c2[nH]c(CNC(=O)c3cccc(C#N)c3)nc2-c2ccc3ncnn3c2)n1`, the results for the IC50 (at TGF-beta receptor type-1; in series [1]) were 0.09 µM and greater than 10 µM, respectively. For the same compound, the Ratio IC50 in the series listed under Homo sapiens was greater than 111.

For the compound `Cc1cccc(-c2[nH]c(Cc3cccc(C(N)=O)c3)nc2-c2ccc3nccnc3c2)n1`, in the series filed under Homo sapiens, the Ratio IC50 worked out at 28.

In the case of `Cc1cccc(-c2[nH]c(CNC(=S)c3ccccc3F)nc2-c2ccc3ncnn3c2)n1`, the IC50 at TGF-beta receptor type-1 is 0.027 µM; in series [1], 1.05 µM. Moreover, in the series listed under Homo sapiens, the Ratio IC50 was 39.

For `Cc1cccc(-c2nn(CC(=O)Nc3ccccc3)cc2-c2ccc3ncnn3c2)n1`, the IC50 was 0.078 µM at TGF-beta receptor type-1 and greater than 10 µM in series [1]. For the same compound, the Ratio IC50 in the series listed under Homo sapiens was greater than 128.

In the case of `Cc1cccc(-c2[nH]c(CNC(=O)c3ccccc3)nc2-c2ccc3ncnn3c2)n1`, the IC50 on TGF-beta receptor type-1 was 0.057 µM; in [1], greater than 10 µM. For the same compound, the Ratio IC50 in the series listed under Homo sapiens was greater than 175.

`Cc1cccc(-c2[nH]c(C(=O)O)nc2-c2ccc3ncnn3c2)n1` displayed a Retention_time in the series on Plasma [2] of 24.43 min. In addition, the Drug metabolism entry in series [3], in series [4] and in series [5] was “metabolite_detected” throughout.

Consider `Cc1cccc(-c2[nH]c(CNC(=S)c3cccc(C#N)c3)nc2-c2ccc3ncnn3c2)n1`, for which the IC50 stood at 0.036 µM at TGF-beta receptor type-1 and 1.49 µM in series [1]. Further, the Ratio IC50 in the series listed under Homo sapiens is 41.

With `Cc1cccc(-c2[nH]c(CNc3ccccc3F)nc2-c2ccc3ncnn3c2)n1` [VACTOSERTIB], the Drug metabolism entry (in [6]; in the series on Plasma [8]; in series [9]; in series [10]; in series [11]; in [12]) was “metabolite_detected” each time. Further, the Drug metabolism entry (in the series with Plasma [13]; in series [14]; in series [15]; in [16]; in the series on Plasma [17]) was “metabolite_detected” each time. Also, in the series with Plasma [7], the Retention_time stood at 71.53 min.

As for `Cc1cccc(-c2nn(CC(=O)Nc3cccc(C#N)c3)cc2-c2ccc3ncnn3c2)n1`, the figures for the IC50 (at TGF-beta receptor type-1; in [1]) were 0.027 µM and greater than 10 µM, respectively. For the same compound, in the series filed under Homo sapiens, the Ratio IC50 is greater than 370.

Regarding `Cc1cccc(-c2[nH]c(CNC(=S)c3cccc(C(N)=O)c3)nc2-c2ccc3ncnn3c2)n1`, the figures for the IC50 (on TGF-beta receptor type-1; in series [1]) were 0.022 µM and 2.83 µM, respectively. For the same compound, in the series filed under Homo sapiens, the Ratio IC50 is 129.

Regarding `Cc1cccc(-c2[nH]c(CO)nc2-c2ccc3ncnn3c2)n1`, the Retention_time in series [18] was 53.65 min. The Drug metabolism entry (in series [3]; in series [4]; with Plasma [19]) was “metabolite_detected” throughout.

`Cc1cccc(-c2[nH]c(CNC(=O)c3ccccc3F)nc2-c2ccc3ncnn3c2)n1`: the IC50 was 0.037 µM on TGF-beta receptor type-1 and greater than 10 µM in series [1]. Moreover, the Ratio IC50 in the series filed under Homo sapiens was greater than 270.

Consider `Cc1cccc(-c2[nH]c(C=O)nc2-c2ccc3ncnn3c2)n1`, for which the Retention_time in [20] is 62.37 min. Further, the Drug metabolism result (in series [3]; in series [5]; in the series on Plasma [19]) was “metabolite_detected” throughout.

Turning to `Cc1cccc(-c2nn(CC(=O)Nc3ccccc3F)cc2-c2ccc3ncnn3c2)n1`, the IC50 was 0.085 µM on TGF-beta receptor type-1 and greater than 10 µM in series [1]. For the same compound, in the series listed under Homo sapiens, the Ratio IC50 is greater than 118.

Consider `Cc1cccc(-c2nn(CC(=S)Nc3cccc(C#N)c3)cc2-c2ccc3ncnn3c2)n1`, for which the figures for the Ratio IC50 (in [21]; in the series filed under Homo sapiens) were 3 and 284, respectively. Besides, the values for the IC50 (on TGF-beta receptor type-1; in [1]) were 0.018 µM and 5.11 µM, respectively.

In the case of `Cc1cccc(-c2[nH]c(O)nc2-c2ccc3ncnn3c2)n1`, the Retention_time in series [18] is given as 54.56 min. For the same compound, in series [4], the Drug metabolism result is listed as “metabolite_detected”.

Regarding `Cc1cccc(-c2[nH]c(CNC(=O)c3cccc(C(N)=O)c3)nc2-c2ccc3ncnn3c2)n1`, the IC50 at TGF-beta receptor type-1 was 0.106 µM; in [1], greater than 10 µM. Further, in the series filed under Homo sapiens, the Ratio IC50 is greater than 94.

Turning to `Cc1cccc(-c2[nH]c(CN)nc2-c2ccc3ncnn3c2)n1`, the Retention_time in series [18] is recorded as 68.77 min.
